Legend:
[1] = Selectivity index, ratio of CC50 for human MRC5 cells to IC50 for amastigote stage of Leishmania infantum (MHOM/FR/2008/LEM5700) infected in mouse RAW264.7 cells; type: toxicity, cell-based; settings: read-out: Ratio CC50/IC50
Procedure, shortened: (§1)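 Selectivity index is CC50 on RAW 264.7 or MRC-5 cells divided by IC50 on intracellular amastigotes.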

[2] = target: Dual specificity protein kinase CLK1 (Mus musculus, UniProt P22518); assay: Inhibition of recombinant mouse CLK1 expressed in bacteria using GRSRSRSRSRSR as substrate in presence of ATP measured after 30 mins by ADP-Glo assay
Dual specificity protein kinase CLK1, sequence (P22518 whole entry): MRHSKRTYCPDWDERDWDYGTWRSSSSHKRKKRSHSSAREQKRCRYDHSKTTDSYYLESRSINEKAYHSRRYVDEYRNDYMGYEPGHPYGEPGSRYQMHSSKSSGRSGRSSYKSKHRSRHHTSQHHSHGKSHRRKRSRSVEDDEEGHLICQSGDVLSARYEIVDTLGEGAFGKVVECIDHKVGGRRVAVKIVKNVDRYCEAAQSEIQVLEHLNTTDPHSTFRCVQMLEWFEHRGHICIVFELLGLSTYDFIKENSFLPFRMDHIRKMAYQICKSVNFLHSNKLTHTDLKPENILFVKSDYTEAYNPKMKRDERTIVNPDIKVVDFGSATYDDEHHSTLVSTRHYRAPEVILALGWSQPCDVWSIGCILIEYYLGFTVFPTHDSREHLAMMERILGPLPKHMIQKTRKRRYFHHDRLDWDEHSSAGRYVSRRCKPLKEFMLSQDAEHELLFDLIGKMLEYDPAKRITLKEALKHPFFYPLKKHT

[3] = target: Serine/threonine-protein kinase pim-1 (Homo sapiens, UniProt P11309); assay: Inhibition of recombinant human PIM1 expressed in bacteria using histone H1 as substrate in presence of ATP measured after 30 mins by ADP-Glo assay; settings: 0.5 h
Serine/threonine-protein kinase pim-1, sequence (P11309 whole entry): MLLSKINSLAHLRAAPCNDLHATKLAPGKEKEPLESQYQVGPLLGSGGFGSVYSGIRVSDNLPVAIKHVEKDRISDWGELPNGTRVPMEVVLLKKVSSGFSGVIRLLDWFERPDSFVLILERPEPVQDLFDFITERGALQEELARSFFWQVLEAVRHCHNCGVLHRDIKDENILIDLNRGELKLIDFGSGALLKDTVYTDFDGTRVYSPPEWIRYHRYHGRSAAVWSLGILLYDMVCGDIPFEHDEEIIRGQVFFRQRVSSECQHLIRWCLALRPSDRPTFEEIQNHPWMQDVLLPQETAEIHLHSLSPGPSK

[4] = Selectivity index, ratio of CC50 for human MRC5 cells to IC50 for amastigote stage of Leishmania braziliensis (MHOM/BR/75/M2903b) infected in mouse RAW264.7 cells; type: toxicity, cell-based; settings: read-out: Ratio CC50/IC50; procedure, shortened: as §1
Aurora kinase B [5] = target: T1, Aurora kinase B (Homo sapiens, UniProt Q96GD4); assay: Inhibition of recombinant human AURKB expressed in baculovirus infected Sf9 cells using MBP as substrate in presence of ATP measured after 30 mins by ADP-Glo assay; settings: sf9, 0.5 h
T1 sequence (Q96GD4 whole entry): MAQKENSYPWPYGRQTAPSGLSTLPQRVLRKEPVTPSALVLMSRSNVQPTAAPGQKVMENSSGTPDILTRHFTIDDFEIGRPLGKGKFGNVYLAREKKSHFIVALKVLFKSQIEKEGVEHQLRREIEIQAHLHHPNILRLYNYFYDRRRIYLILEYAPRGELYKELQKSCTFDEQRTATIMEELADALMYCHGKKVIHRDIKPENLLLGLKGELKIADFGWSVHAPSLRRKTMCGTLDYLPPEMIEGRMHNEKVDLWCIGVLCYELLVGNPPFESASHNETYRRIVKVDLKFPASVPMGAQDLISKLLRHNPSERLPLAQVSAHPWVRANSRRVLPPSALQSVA

[6] = Selectivity index, ratio of CC50 for mouse RAW264.7 cells to IC50 for amastigote stage of Leishmania amazonensis (MHOM/BR/73/M2269) infected in mouse RAW264.7 cells; type: toxicity, cell-based; settings: read-out: Ratio CC50/IC50; procedure, shortened: as §1
[7] = Toxicity against Galleria mellonella larva assessed as cuticular darkening at 50 mg/kg measured for 7 days; type: organism-based; settings: in vivo, 168 h, time 7 day
Procedure, shortened: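 G. mellonella larvae (6th stage, 260–320 mg), groups of ten. Injected in the 4th left pro-leg with 10 μL at 10–50 mg/kg; controls got PBS/DMSO (DMSO <40%). Kept in the dark at 37 °C. Survival and cuticular darkening scored daily for 7 days; death taken as no movement on stimulus. Kaplan-Meier with log-rank test; two independent experiments.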

Leishmania braziliensis = assay: Antileishmanial activity against amastigote stage of Leishmania braziliensis (MHOM/BR/75/M2903b) infected in mouse RAW264.7 cells assessed as reduction in parasitic proliferation measured by SYBR Green 1 dye based fluorescence assay; type: functional, organism-based
Procedure, shortened: (§2)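 RAW 264.7 macrophages seeded at 100,000 cells/well in DMEM with 10% heat-inactivated FBS, 24 h at 37 °C, 5% CO₂. Infected with plateau-phase promastigotes (parasite:macrophage 16:1) for 24 h. Compounds serially diluted, final 391 nM–100 μM. Amastigote viability read by SYBR Green I after lysis and 3 freeze-thaw cycles. IC50 by nonlinear regression against excipient-treated controls. Miltefosine reference.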

Leishmania infantum = assay: Antileishmanial activity against amastigote stage of Leishmania infantum (MHOM/FR/2008/LEM5700) infected in mouse RAW264.7 cells assessed as reduction in parasitic proliferation measured by SYBR Green 1 dye based fluorescence assay; type: functional, organism-based; settings: MHOM/FR/2008/LEM5700, RAW264.7; procedure, shortened: as §2
CDK2/Cyclin A2 = CDK2/Cyclin A2 (Homo sapiens, UniProt P24941); assay: Inhibition of human CDK2/ cyclinA using histone H1 as substrate in presence of ATP measured after 30 mins by ADP-Glo assay; type: protein-complex assay
[8] = Selectivity index, ratio of CC50 for human MRC5 cells to IC50 for amastigote stage of Leishmania donovani (MHOM/ET/67/HU3) infected in mouse RAW264.7 cells; type: toxicity, cell-based; settings: read-out: Ratio CC50/IC50; procedure, shortened: as §1
CDK9/cyclin T1 [9] = target: T2, CDK9/cyclin T1 (Homo sapiens, UniProt P50750); assay: Inhibition of human recombinant CDK9/CyclinT expressed in baculovirus infected Sf9 cells using YSPTSPSYSPTSPSYSPTSPSKKK as substrate in presence of ATP measured after 30 mins by ADP-Glo assay
T2 sequence (O60563 whole entry): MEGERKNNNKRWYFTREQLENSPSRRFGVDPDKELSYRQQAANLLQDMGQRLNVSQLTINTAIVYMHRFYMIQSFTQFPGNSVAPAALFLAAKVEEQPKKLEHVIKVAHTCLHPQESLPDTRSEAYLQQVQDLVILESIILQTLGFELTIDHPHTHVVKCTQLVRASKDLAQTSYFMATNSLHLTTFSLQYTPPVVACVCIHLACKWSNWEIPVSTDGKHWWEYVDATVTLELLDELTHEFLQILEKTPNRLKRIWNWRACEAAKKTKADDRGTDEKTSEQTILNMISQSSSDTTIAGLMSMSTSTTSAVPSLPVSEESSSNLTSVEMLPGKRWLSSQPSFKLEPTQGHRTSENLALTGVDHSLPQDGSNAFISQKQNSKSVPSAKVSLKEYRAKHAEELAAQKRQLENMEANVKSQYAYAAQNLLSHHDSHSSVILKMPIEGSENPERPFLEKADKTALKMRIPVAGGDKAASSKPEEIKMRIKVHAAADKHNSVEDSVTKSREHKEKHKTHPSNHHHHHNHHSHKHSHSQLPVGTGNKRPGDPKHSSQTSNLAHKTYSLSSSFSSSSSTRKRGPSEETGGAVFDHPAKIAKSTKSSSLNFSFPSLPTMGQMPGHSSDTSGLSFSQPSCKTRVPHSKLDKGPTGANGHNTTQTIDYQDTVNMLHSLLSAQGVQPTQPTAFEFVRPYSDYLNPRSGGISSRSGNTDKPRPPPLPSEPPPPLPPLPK
T2 sequence (P50750 whole entry): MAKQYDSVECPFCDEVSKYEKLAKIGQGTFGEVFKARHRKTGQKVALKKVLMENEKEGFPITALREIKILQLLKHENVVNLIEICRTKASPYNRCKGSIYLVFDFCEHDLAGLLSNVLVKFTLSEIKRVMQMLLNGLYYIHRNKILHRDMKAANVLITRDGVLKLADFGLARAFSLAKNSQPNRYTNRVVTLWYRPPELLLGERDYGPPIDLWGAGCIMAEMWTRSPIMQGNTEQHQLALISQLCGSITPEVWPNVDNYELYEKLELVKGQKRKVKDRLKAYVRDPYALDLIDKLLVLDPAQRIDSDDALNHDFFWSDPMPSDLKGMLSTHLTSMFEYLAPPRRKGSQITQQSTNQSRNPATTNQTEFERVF

Leishmania amazonensis = assay: Antileishmanial activity against amastigote stage Leishmania amazonensis (MHOM/BR/73/M2269) infected in mouse RAW264.7 cells assessed as reduction in parasitic proliferation measured by SYBR Green 1 dye based fluorescence assay; type: functional, organism-based; settings: MHOM/BR/73/M2269, RAW264.7; procedure, shortened: as §2
Leishmania donovani = assay: Antileishmanial activity against amastigote stage of Leishmania donovani (MHOM/ET/67/HU3) infected in mouse RAW264.7 cells assessed as reduction in parasitic proliferation measured by SYBR Green 1 dye based fluorescence assay; type: functional, organism-based; settings: MHOM/ET/67/HU3, RAW264.7; procedure, shortened: as §2
[10] = target: Cyclin-dependent kinase 5/CDK5 activator 1 (Homo sapiens, UniProt Q00535); assay: Inhibition of human recombinant CDK5/ p25 expressed in bacterial expression system using histone H1 as substrate in presence of ATP measured after 30 mins by ADP-Glo assay
Cyclin-dependent kinase 5/CDK5 activator 1, sequence (Q00535 whole entry): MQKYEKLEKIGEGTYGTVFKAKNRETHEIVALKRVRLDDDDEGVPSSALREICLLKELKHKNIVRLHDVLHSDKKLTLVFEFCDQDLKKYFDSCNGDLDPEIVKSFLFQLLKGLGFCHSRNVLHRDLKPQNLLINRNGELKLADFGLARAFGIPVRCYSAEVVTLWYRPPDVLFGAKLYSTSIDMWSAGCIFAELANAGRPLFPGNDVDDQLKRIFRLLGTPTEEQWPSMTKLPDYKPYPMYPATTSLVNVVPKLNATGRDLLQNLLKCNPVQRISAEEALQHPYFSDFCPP
Cyclin-dependent kinase 5/CDK5 activator 1, sequence (Q15078 whole entry, further chain): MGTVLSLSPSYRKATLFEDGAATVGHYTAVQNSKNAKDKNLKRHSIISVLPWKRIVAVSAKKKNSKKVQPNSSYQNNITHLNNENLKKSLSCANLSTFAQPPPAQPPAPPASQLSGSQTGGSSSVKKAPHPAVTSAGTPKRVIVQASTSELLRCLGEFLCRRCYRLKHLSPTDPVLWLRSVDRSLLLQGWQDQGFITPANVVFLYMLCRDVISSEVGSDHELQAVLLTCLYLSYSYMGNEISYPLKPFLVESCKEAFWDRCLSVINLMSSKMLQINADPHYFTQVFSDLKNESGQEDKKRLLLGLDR

[11] = target: T3, Dual specificity tyrosine-phosphorylation-regulated kinase 1A (Rattus norvegicus, UniProt Q63470); assay: Inhibition of recombinant rat DYRK1A (1 to 499 ) expressed in bacterial expression system using KKISGRLSPIMTEQ as substrate in presence of ATP measured after 30 mins by ADP-Glo assay; settings: 0.5 h
CDK9/cyclin T1 [12] = target: T2, CDK9/cyclin T1; assay: Inhibition of human recombinant CDK9/CyclinT expressed in baculovirus infected Sf9 cells using YSPTSPSYSPTSPSYSPTSPSKKK as substrate in presence of [gamma-33P]ATP by radiometric assay
[13] = target: T3, Dual specificity tyrosine-phosphorylation-regulated kinase 1A; assay: Inhibition of recombinant rat DYRK1A (1 to 499 ) expressed in bacterial expression system using KKISGRLSPIMTEQ as substrate in presence of [gamma-33P]ATP measured by radiometric assay; settings: for inhibition (INH): rat
[14] = target: Receptor-interacting serine/threonine-protein kinase 3 (Homo sapiens, UniProt Q9Y572); assay: Inhibition of recombinant human RIPK3 expressed in baculovirus infected Sf9 cells using MBP as substrate in presence of [gamma-33P]ATP by radiometric assay
Receptor-interacting serine/threonine-protein kinase 3, sequence (Q9Y572 whole entry): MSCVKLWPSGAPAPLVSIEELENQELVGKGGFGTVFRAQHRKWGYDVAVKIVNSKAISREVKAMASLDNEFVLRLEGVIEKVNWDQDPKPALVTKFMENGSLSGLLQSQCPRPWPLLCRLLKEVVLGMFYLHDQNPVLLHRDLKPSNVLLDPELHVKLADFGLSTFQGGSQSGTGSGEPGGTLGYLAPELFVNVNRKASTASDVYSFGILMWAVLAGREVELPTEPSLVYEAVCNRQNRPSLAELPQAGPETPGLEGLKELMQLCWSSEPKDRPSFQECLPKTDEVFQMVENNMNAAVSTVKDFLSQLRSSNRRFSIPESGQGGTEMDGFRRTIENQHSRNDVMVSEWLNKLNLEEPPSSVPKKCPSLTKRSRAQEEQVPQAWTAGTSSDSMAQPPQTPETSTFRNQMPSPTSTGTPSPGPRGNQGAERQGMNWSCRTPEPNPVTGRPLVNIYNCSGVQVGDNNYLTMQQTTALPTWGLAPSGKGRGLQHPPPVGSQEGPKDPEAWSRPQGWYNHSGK

Aurora kinase B [15] = target: T1, Aurora kinase B; assay: Inhibition of recombinant human AURKB expressed in baculovirus infected Sf9 cells using MBP as substrate in presence of [gamma-33P]ATP measured by radiometric assay
[16] = Inhibition of recombinant Leishmania major CK1.2 expressed in bacterial expression system using RRKHAAIGSpAYSITA as substrate in presence of [gamma-33P]ATP by radiometric assay

| SMILES | selectivity ratio [1] | IC50 [2] [µM] | inhibition (INH) [3] | selectivity ratio [4] | inhibition (INH) (Aurora kinase B [5]) | selectivity ratio [6] | Activity [7] | IC50 (Leishmania braziliensis) [µM] | IC50 (Leishmania infantum) [µM] | IC50 (CDK2/Cyclin A2) [µM] | selectivity ratio [8] | IC50 (CDK9/cyclin T1 [9]) [µM] | IC50 (Leishmania amazonensis) [µM] | IC50 (Leishmania donovani) [µM] | IC50 [10] [µM] | IC50 (CDK9/cyclin T1 [12]) [µM] | inhibition (INH) [13] | inhibition (INH) [14] | inhibition (INH) (Aurora kinase B [15]) | IC50 [16] [µM] | further results |
| --- | --- | --- | --- | --- | --- | --- | --- | --- | --- | --- | --- | --- | --- | --- | --- | --- | --- | --- | --- | --- | --- |
| CN(C)c1nccn2c(-c3ccncc3)c(-c3ccc(F)cc3)nc12 | 7.8 | > 10 | Not Active | 1.7 | Not Active | 1.5 | Non-Toxic | 57.9 | 12.8 | > 10 | 36.5 | > 10 | 28.4 | 2.74 | > 10 |  |  |  |  |  | inhibition (INH) [11]: Not Active |
| CN(C)c1nccn2c(-c3cncnc3)c(-c3ccc(F)cc3)nc12 |  | > 10 | Not Active | 4.4 | Not Active |  | Non-Toxic | 22.8 | > 50 | > 10 |  | > 10 | > 50 | > 50 | > 10 |  |  |  |  |  | inhibition (INH) [11]: Not Active |
| CSc1nccc(-c2c(-c3ccc(F)cc3)nc3c(Cl)nccn23)n1 |  |  |  | 1.1 |  |  | Non-Toxic | 74 | > 100 |  |  |  | > 100 | > 100 |  | > 10 | Not Active | Not Active | Not Active | > 10 |  |
| CN(C)c1nccn2c(-c3ccnc(N)n3)c(-c3ccccc3)nc12 |  |  |  | 1 |  | 1.9 | Non-Toxic | 56.5 | > 100 |  |  |  | 23.4 | > 100 |  | > 10 | Not Active | Not Active | Not Active | 0.035 |  |
| CN(C)c1nccn2c(-c3cnn(C)c3)c(-c3ccc(F)cc3)nc12 | 38.5 | > 10 | Not Active | 4 | Not Active | 0.6 | Non-Toxic | > 25 | 2.6 | > 10 | 78.7 | > 10 | > 25 | 1.27 | > 10 |  |  |  |  |  | inhibition (INH) [11]: Not Active |
| CN(C)c1nccn2c(-c3ccc4[nH]ncc4c3)c(-c3ccc(F)cc3)nc12 | 2 | > 10 | Not Active | 2 | Not Active | 0.6 | Non-Toxic | > 12.5 | 12.9 | > 10 | 2 | > 10 | > 12.5 | > 12.5 | > 10 |  |  |  |  |  | inhibition (INH) [11]: Not Active |
| CN(C)c1nccn2c(-c3ccnc(N)n3)c(-c3ccc(F)cc3)nc12 | 15.2 |  |  | 4.1 |  | 6.9 | Non-Toxic | 24.3 | 6.55 |  | 10 |  | 6.12 | 9.97 |  | > 10 | Not Active | Not Active | Not Active | 0.042 |  |
| CSc1nccc(-c2c(-c3ccccc3)nc3c(N(C)C)nccn23)n1 | 6.5 |  |  | 1.8 |  | 5.6 | Non-Toxic | 45.6 | 12.5 |  | 4.6 |  | 5.99 | 17.6 |  | > 10 | Not Active | Not Active | Not Active | 3.5 |  |
| CSc1nccc(-c2c(-c3ccccc3)nc3c(Cl)nccn23)n1 | 17.3 |  |  | 1.9 |  | 15.8 | Non-Toxic | 17.7 | 1.93 |  | 3.4 |  | 3.2 | 9.82 |  | > 10 | Not Active | Not Active | Not Active | 5 |  |
| CSc1nccc(-c2c(-c3ccc(F)cc3)nc3c(N(C)C)nccn23)n1 | 10.8 |  |  | 1.1 |  | 2.9 | Non-Toxic | 63.5 | 6.2 |  | 6.4 |  | 12.5 | 10.4 |  | > 10 | Not Active | Not Active | Not Active | 1 |  |
| CSc1nccc(-c2c(-c3ccc(F)cc3)nc3c(N)nccn23)n1 | 1.5 |  |  | 1.5 |  | > 0.9 | Non-Toxic | > 12.5 | > 12.5 |  | 1.5 |  | > 12.5 | > 12.5 |  | > 10 |  | Not Active | Not Active | 0.65 | IC50 [13]: 2 µM |
